Test results taken from ChEMBL document CHEMBL3124849, “Total synthesis of burkholdacs A and B and 5,6,20-tri-epi-burkholdac A: HDAC inhibition and antiproliferative activity” (Eur J Med Chem, 2014).
Blank lines part the entries; values can stand above or below the compound they belong to.

How the values were obtained:
[1] = system: SF-268; test: Cytotoxicity against human SF268 cells by SRB assay; assay type: functional
Method in brief: (§1)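 Tested at the Japanese Foundation for Cancer Research panel of 39 human cancer cell lines. Five concentrations per compound, spanning 10^-10 to 10^-6 M or 10^-8 to 10^-4 M. Growth measured by sulforhodamine B colorimetry. GI50 is the concentration giving 50% growth inhibition relative to control.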

[2] = system: U-251; test: Cytotoxicity against human U251 cells by SRB assay; assay type: functional; method in brief: as §1
[3] = system: MDA-MB-231; test: Cytotoxicity against human MDA-MB-231 cells by SRB assay; assay type: functional; method in brief: as §1
[4] = Cytotoxicity against human HBC5 cells by SRB assay; assay type: functional; method in brief: as §1
[5] = system: MCF7; test: Cytotoxicity against human MCF7 cells by SRB assay; assay type: functional; method in brief: as §1
[6] = Cytotoxicity against human BSY1 cells by SRB assay; assay type: functional; settings: BSY-1; method in brief: as §1
[7] = Cytotoxicity against human HBC4 cells by SRB assay; assay type: functional; method in brief: as §1
[8] = biological target: T1, Histone deacetylase 1 (Homo sapiens, UniProt Q13547); test: Ratio of FK228 IC50 to compound IC50 for human HDAC1 expressed in human 293T cells; assay type: cell-based
T1 sequence (Q13547 whole entry): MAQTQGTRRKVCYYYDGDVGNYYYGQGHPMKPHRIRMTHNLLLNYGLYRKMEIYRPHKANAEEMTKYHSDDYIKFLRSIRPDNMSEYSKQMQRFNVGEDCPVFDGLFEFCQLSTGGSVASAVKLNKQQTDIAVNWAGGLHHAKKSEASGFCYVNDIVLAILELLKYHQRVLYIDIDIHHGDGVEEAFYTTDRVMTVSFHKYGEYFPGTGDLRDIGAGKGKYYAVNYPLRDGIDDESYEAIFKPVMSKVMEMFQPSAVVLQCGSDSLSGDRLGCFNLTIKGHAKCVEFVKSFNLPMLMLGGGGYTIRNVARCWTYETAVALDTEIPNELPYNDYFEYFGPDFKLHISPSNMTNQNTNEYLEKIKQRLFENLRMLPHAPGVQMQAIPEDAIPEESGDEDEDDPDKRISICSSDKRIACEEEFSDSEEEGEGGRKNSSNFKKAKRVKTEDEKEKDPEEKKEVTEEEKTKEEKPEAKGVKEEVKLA
Method in brief: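 FLAG-tagged human HDAC1 was expressed transiently in 293T cells (pcDNA3-HDAC1), immunoprecipitated with anti-FLAG M2 and eluted with FLAG peptide. Enzyme was incubated with 2 mM stock Ac-KGLGK(Ac)-MCA in 20 mM Tris-HCl pH 8.0, 150 mM NaCl, 10% glycerol, 100 μM DTT, for 30 min at 37 °C. Trypsin then released AMC, read by fluorescence. IC50 is the mean of ≥3 dose-response curves; FK228 reference run alongside.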

[9] = Selectivity index, ratio of IC50 for mouse HDAC6 to IC50 for human HDAC1
Method in brief: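 Ratio of HDAC6 IC50 to HDAC1 IC50. Both enzymes were FLAG-immunopurified from transfected 293T cells: human HDAC1 and mouse HDAC6. Each was assayed on Ac-KGLGK(Ac)-MCA with 100 µM DTT at 37 °C for 30 min, developed with trypsin, and AMC read by fluorescence. IC50s are means of ≥3 curves.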

[10] = biological target: T2, Protein deacetylase HDAC6 (Mus musculus, UniProt Q9Z2V5); test: Inhibition of mouse HDAC6 expressed in human 293T cells using Ac-KGLGK(Ac)-MCA as substrate after 30 mins by fluorescence assay; assay type: cell-based
T2 sequence (Q9Z2V5 whole entry): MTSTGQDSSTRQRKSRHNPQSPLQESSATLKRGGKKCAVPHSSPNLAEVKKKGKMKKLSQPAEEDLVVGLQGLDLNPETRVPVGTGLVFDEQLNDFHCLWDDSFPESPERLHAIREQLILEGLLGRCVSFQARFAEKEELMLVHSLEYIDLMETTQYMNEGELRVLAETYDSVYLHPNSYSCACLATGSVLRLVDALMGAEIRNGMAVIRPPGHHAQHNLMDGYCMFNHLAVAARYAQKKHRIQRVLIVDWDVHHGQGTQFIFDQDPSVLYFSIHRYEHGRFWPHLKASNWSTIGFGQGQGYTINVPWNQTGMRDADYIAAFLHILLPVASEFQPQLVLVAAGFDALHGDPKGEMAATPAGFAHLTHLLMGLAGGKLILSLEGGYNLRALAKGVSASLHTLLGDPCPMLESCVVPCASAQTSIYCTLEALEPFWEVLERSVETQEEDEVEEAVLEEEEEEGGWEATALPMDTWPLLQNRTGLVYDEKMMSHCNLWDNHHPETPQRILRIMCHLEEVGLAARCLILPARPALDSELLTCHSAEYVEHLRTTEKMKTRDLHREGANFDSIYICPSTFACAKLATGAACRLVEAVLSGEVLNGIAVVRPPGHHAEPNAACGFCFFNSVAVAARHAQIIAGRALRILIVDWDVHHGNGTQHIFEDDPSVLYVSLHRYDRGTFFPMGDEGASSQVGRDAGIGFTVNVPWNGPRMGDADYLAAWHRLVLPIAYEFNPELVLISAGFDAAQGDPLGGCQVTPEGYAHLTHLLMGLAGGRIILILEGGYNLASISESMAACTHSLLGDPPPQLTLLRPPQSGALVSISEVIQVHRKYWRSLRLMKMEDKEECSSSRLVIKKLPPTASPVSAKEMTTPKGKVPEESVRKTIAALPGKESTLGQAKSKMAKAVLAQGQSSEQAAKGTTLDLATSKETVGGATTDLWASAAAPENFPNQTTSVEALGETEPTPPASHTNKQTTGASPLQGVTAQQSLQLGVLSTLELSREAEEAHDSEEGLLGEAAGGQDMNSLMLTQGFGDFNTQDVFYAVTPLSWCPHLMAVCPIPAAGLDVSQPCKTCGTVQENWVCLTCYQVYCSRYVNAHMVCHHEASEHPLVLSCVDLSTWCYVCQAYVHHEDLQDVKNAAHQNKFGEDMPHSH

[11] = biological target: T1, Histone deacetylase 1; test: Inhibition of human HDAC1 expressed in human 293T cells using Ac-KGLGK(Ac)-MCA as substrate after 30 mins by fluorescence assay
[12] = system: PC-3; test: Cytotoxicity against human PC3 cells by SRB assay; assay type: functional; method in brief: as §1
[13] = system: DU-145; test: Cytotoxicity against human DU145 cells by SRB assay; assay type: functional; method in brief: as §1
[14] = Cytotoxicity against human MKN45 cells by SRB assay; assay type: functional; settings: MKN-45; method in brief: as §1
[15] = Cytotoxicity against human MKN74 cells by SRB assay; assay type: functional; settings: MKN-74; method in brief: as §1
[16] = Cytotoxicity against human MKN7 cells by SRB assay; assay type: functional; settings: MKN-7; method in brief: as §1
[17] = Cytotoxicity against human MKN28 cells by SRB assay; assay type: functional; settings: MKN-28; method in brief: as §1
[18] = Cytotoxicity against human MKN1 cells by SRB assay; assay type: functional; settings: MKN-1; method in brief: as §1
[19] = system: St-4; test: Cytotoxicity against human St-4 cells by SRB assay; assay type: functional; method in brief: as §1
[20] = system: ACHN; test: Cytotoxicity against human ACHN cells by SRB assay; assay type: functional; method in brief: as §1
[21] = Cytotoxicity against human RXF631L cells by SRB assay; assay type: functional; settings: RXF 631; method in brief: as §1
[22] = system: SK-OV-3; test: Cytotoxicity against human SKOV3 cells by SRB assay; assay type: functional; method in brief: as §1
[23] = system: OVCAR-8; test: Cytotoxicity against human OVCAR8 cells by SRB assay; assay type: functional; method in brief: as §1
[24] = Cytotoxicity against human OVCAR5 cells by SRB assay; assay type: functional; settings: OVCAR-5; method in brief: as §1
[25] = Cytotoxicity against human OVCAR4 cells by SRB assay; assay type: functional; settings: OVCAR-4; method in brief: as §1
[26] = system: OVCAR-3; test: Cytotoxicity against human OVCAR3 cells by SRB assay; assay type: functional; method in brief: as §1
[27] = system: LOX IMVI; test: Cytotoxicity against human LOXIMVI cells by SRB assay; assay type: functional; method in brief: as §1
[28] = Cytotoxicity against human DMS273 cells by SRB assay; assay type: functional; settings: DMS-273; method in brief: as §1
[29] = Cytotoxicity against human DMS114 cells by SRB assay; assay type: functional; settings: DMS-114; method in brief: as §1
[30] = system: NCI-H460; test: Cytotoxicity against human NCI-H460 cells by SRB assay; assay type: functional; method in brief: as §1
[31] = system: A549; test: Cytotoxicity against human A549 cells by SRB assay; assay type: functional; method in brief: as §1
[32] = system: NCI-H226; test: Cytotoxicity against human NCI-H226 cells by SRB assay; assay type: functional; method in brief: as §1
[33] = system: NCI-H522; test: Cytotoxicity against human NCI-H522 cells by SRB assay; assay type: functional; method in brief: as §1
[34] = system: NCI-H23; test: Cytotoxicity against human NCI-H23 cells by SRB assay; assay type: functional; method in brief: as §1
[35] = system: HCT-116; test: Cytotoxicity against human HCT116 cells by SRB assay; assay type: functional; method in brief: as §1
[36] = system: HCT-15; test: Cytotoxicity against human HCT15 cells by SRB assay; assay type: functional; method in brief: as §1
[37] = system: HT-29; test: Cytotoxicity against human HT-29 cells by SRB assay; assay type: functional; method in brief: as §1
[38] = system: KM12; test: Cytotoxicity against human KM12 cells by SRB assay; assay type: functional; method in brief: as §1
[39] = Cytotoxicity against human SNB78 cells by SRB assay; assay type: functional; settings: SNB-78; method in brief: as §1
[40] = system: HCC 2998; test: Cytotoxicity against human HCC2998 cells by SRB assay; assay type: functional; method in brief: as §1
[41] = system: SNB-75; test: Cytotoxicity against human SNB75 cells by SRB assay; assay type: functional; method in brief: as §1
[42] = system: SF-295; test: Cytotoxicity against human SF295 cells by SRB assay; assay type: functional; method in brief: as §1
[43] = system: SF-539; test: Cytotoxicity against human SF539 cells by SRB assay; assay type: functional; method in brief: as §1

- Ratio IC50 [8]: 3
- Ratio IC50 [9]: 1640
- IC50 [10]: 1970 nM
- IC50 [11]: 1.2 nM
SMILES: CSCC[C@H]1NC(=O)C[C@H]2/C=C/CCSSC[C@@H](NC1=O)C(=O)N[C@H](C(C)C)[C@@H](O)CC(=O)O2
- GI50 [1]: 1.8 nM
- GI50 [2]: 2.2 nM
- GI50 [3]: 1.8 nM
- GI50 [4]: 7.8 nM
- GI50 [5]: 2 nM
- GI50 [6]: 4 nM
- GI50 [7]: 3 nM
- GI50 [12]: 4.4 nM
- GI50 [13]: 0.82 nM
- GI50 [14]: 7.6 nM
- GI50 [15]: 1.8 nM
- GI50 [16]: 4.1 nM
- GI50 [17]: 8.5 nM
- GI50 [18]: 0.67 nM
- GI50 [19]: 8.1 nM
- GI50 [20]: 3.4 nM
- GI50 [21]: 1.3 nM
- GI50 [22]: 0.78 nM
- GI50 [23]: 0.68 nM
- GI50 [24]: 1 nM
- GI50 [25]: 5.8 nM
- GI50 [26]: 2.2 nM
- GI50 [27]: 0.5 nM
- GI50 [28]: 3 nM
- GI50 [29]: 0.97 nM
- GI50 [30]: 0.91 nM
- GI50 [31]: 0.57 nM
- GI50 [32]: 0.47 nM
- GI50 [33]: 0.2 nM
- GI50 [34]: 0.64 nM
- GI50 [35]: 0.51 nM
- GI50 [36]: 300 nM
- GI50 [37]: 0.65 nM
- GI50 [38]: 0.76 nM
- GI50 [39]: 460 nM
- GI50 [40]: 0.67 nM
- GI50 [41]: 3.6 nM
- GI50 [42]: 3 nM
- GI50 [43]: 0.72 nM

- IC50 [10]: > 10000 nM
- IC50 [11]: 337 nM
SMILES: CSCC[C@@H]1NC(=O)C[C@H]2/C=C/CCSSC[C@@H](NC1=O)C(=O)N[C@@H](C(C)C)[C@H](O)CC(=O)O2
- GI50 [1]: 960 nM
- GI50 [2]: 410 nM
- GI50 [3]: 1800 nM
- GI50 [4]: 1900 nM
- GI50 [5]: 1800 nM
- GI50 [6]: 1600 nM
- GI50 [7]: 1300 nM
- GI50 [12]: 1600 nM
- GI50 [13]: 1500 nM
- GI50 [14]: 3700 nM
- GI50 [15]: 1500 nM
- GI50 [16]: 2100 nM
- GI50 [17]: 1900 nM
- GI50 [18]: 1400 nM
- GI50 [19]: 3400 nM
- GI50 [20]: 4400 nM
- GI50 [21]: 4000 nM
- GI50 [22]: 1700 nM
- GI50 [23]: 1900 nM
- GI50 [24]: 1300 nM
- GI50 [25]: 1800 nM
- GI50 [26]: 1800 nM
- GI50 [27]: 230 nM
- GI50 [28]: 2300 nM
- GI50 [29]: 1300 nM
- GI50 [30]: 1800 nM
- GI50 [31]: 1400 nM
- GI50 [32]: 1700 nM
- GI50 [33]: 360 nM
- GI50 [34]: 1600 nM
- GI50 [35]: 540 nM
- GI50 [36]: 15000 nM
- GI50 [37]: 1400 nM
- GI50 [38]: 1600 nM
- GI50 [39]: 1700 nM
- GI50 [40]: 1700 nM
- GI50 [41]: 1000 nM
- GI50 [42]: 1600 nM
- GI50 [43]: 1800 nM

- Ratio IC50 [9]: 636
SMILES: CCC(C)[C@H]1NC(=O)[C@H]2CSSCC/C=C/[C@H](CC(=O)N[C@H](C)C(=O)N2)OC(=O)C[C@@H]1O (stereo not given in full)
